Data set [1] concerns L929 cells (TNF-α-induced necroptosis). In words: Necroptosis induction and inhibition assay in L929. The format is cell-based, mouse. As to conditions: Mus musculus, L929, read-out: EC50^L929 against TNF-α-induced necroptosis, mouse TNF-α (20 ng/mL) and zVAD (10 μM), CCK-8.
In another data set the test system is L929 cells. In words: Cell viability assay with or without zVAD. The format is cell-based, mouse. As to conditions: for on-target apoptosis in cells (in words): L929, murine cells.
Data set [2] concerns caspase 3 and caspase 8 cleavage in L929 cells. In words: Western blot of caspase 3 and caspase 8 cleavage in L929 cells. The class given is cell-based, mouse. The following applies: L929, 3 hours. The procedure, abridged: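 L929 cells in 12-well plates at about 80% confluency were exposed for 3 h to test compound, DMSO or medium, each with 10 µM zVAD. Cells were lysed at room temperature in a Triton X-100/Tris-based 1× SDS sample buffer and boiled 10 min. Proteins were run on 15% SDS-PAGE and blotted to PVDF. Membranes were blocked in 5% milk and probed for caspase 3 and caspase 8 cleavage overnight at 4 °C. Three independent experiments.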

In data set [3] the test system is HT29 cells (TNF-α-induced necroptosis). In words: Necroptosis induction and inhibition assay in HT29. The class given is cell-based, human. As to conditions: Homo sapiens, HT-29, read-out: EC50^HT29 against TNF-α-induced necroptosis, zVAD (20 μM), human TNF-α (40 ng/mL), Smac mimetic SM-164 (100 nM), CCK-8.

SMILES strings stand for the structures. Where a name gives a salt, the structure may show the parent alone.

As to `CC(C)(C)n1nc(-c2ccc3sc(C4CCCC4)nc3c2)c2c(N)ncnc21` [LK01005, 1-(tert-butyl)-3-(2-cyclopentylbenzo[d]thiazol-5-yl)-1H-pyrazolo[3,4-d]pyrimidin-4-amine], the EC50 in data set [1] worked out at 2100 nM. Also, in the data set with L929 cells (L929), the “RIPK3-independent cell killing (off-target toxicity)” value is on record as “still exhibit a substantial portion of RIPK3-independent cell killing” and the “change of CC50 in the presence or absence of zVAD” value (“change of CC50” for short) is given as “do not change significantly in the presence or absence of zVAD”. The “on-target apoptosis in cells (in words)” value in the data set with L929 cells was “do not induce on-target apoptosis”. For the same compound, the “concentration at which cleavage of caspases 8 and 3 is seen (Western blot)” value (“concentration at which cleavage” for short) in data set [2] is greater than 100 µM.
Turning to `Cl.O=S1(=O)C=C(C2CC2)c2cc3nccc(Nc4ccc5scnc5c4)c3cc21` [Zharp-99, 8-(benzo[d]thiazol-5-ylamino)-3-cyclopropylthieno[2,3-g]quinoline 1,1-dioxide hydrochloride, reference compound], the EC50 in data set [1] was found to be 70 nM; in data set [3], 220 nM. The “difference of CC50 in the presence or absence of zVAD” value in the data set on L929 cells (L929) is given as ~ 36 fold. In data set [2], the “concentration at which cleavage” value was 0.1 µM.
As for `Cl.O=S1(=O)C=C(C2CC2)c2cc3nccc(Nc4ccc5sc(C6CCCC6)nc5c4)c3cc21` [LK01033, 8-((2-cyclopentylbenzo[d]thiazol-5-yl)amino)-3-cyclopropylthieno[2,3-g]quinoline 1,1-dioxide hydrochloride], the EC50 in data set [1] amounted to 390 nM; in data set [3], 110 nM. Further, the “change of CC50” value in the data set with L929 cells (L929) was “does not change significantly in the presence or absence of zVAD”. Further, in data set [2], the “concentration at which cleavage” value is greater than 10 µM.
As to `CC[C@H](C)c1nc2cc(Nc3ccnc4ccc(S(=O)(=O)C(C)C)cc34)ccc2s1` [LK01001, (S)-2-(sec-butyl)-N-(6-(isopropylsulfonyl)quinolin-4-yl)benzo[d]thiazol-5-amine hydrochloride], the EC50 in data set [1] stood at 7000 nM; in data set [3], 4100 nM.
`N#Cc1c(Oc2ccc(F)c(NC(=O)Cc3cccc(C(F)(F)F)c3)c2)ccc2nc(NC(=O)C3CC3)sc12` [TAK-632, N-(7-Cyano-6-(4-fluoro-3-(2-(3-(trifluoromethyl)phenyl)acetamido)phenoxy)benzo[d]thiazol-2-yl)cyclopropanecarboxamide, reference compound]: the “concentration at which cleavage” value in data set [2] is greater than 100 µM.
Take `CCC(C)c1nc2cc(-c3nn(C(C)(C)C)c4ncnc(N)c34)ccc2s1` (stereo not drawn) [LK01004, 1-(tert-butyl)-3-(2-(sec-butyl)benzo[d]thiazol-5-yl)-1H-pyrazolo[3,4-d]pyrimidin-4-amine]: the EC50 in data set [1] amounted to 3000 nM. Besides, in the data set on L929 cells (L929), the “RIPK3-independent cell killing (off-target toxicity)” value is given as “still exhibit a substantial portion of RIPK3-independent cell killing” and the “change of CC50” value is “do not change significantly in the presence or absence of zVAD”. In addition, the “on-target apoptosis in cells (in words)” value in the data set with L929 cells is given as “do not induce on-target apoptosis”. In data set [2], the “concentration at which cleavage” value was greater than 100 µM.

For the origin of these results see PMC12062462 (Nature Communications, 2025).
